In ChEMBL document CHEMBL1795332, “Renin inhibitors for the treatment of hypertension: design and optimization of a novel series of pyridone-substituted piperidines” (Bioorg Med Chem Lett, 2011):

Legend:
CYP3A4 [1] = target: T1, CYP3A4 (Homo sapiens, UniProt P08684); assay: Time dependent inhibition of CYP3A4 assessed as conversion of testosterone to 6-beta-hydroxytestosterone at 10 uM relative to control; type: ADME; details: probe testosterone
Procedure, shortened: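 Rate of CYP3A4 conversion of testosterone (250 μM) to 6-β-hydroxytestosterone measured before and after a 30 min incubation with compound at 10 μM (in DMSO). Difference expressed as % loss.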

CYP3A4 [2] = target: T1, CYP3A4; assay: Reversible inhibition of CYP3A4 assessed as conversion of testosterone to 6-beta-hydroxytestosterone at 10 uM relative to control; type: ADME; details: probe testosterone
[3] = Oral bioavailability in Sprague-Dawley rat at 20 mg/kg; type: ADME, organism-based; details: in vivo
[4] = target: Voltage-gated inwardly rectifying potassium channel KCNH2 (Homo sapiens, UniProt Q12809); assay: Inhibition of human ERG
Sequence of Voltage-gated inwardly rectifying potassium channel KCNH2 (Q12809 whole entry): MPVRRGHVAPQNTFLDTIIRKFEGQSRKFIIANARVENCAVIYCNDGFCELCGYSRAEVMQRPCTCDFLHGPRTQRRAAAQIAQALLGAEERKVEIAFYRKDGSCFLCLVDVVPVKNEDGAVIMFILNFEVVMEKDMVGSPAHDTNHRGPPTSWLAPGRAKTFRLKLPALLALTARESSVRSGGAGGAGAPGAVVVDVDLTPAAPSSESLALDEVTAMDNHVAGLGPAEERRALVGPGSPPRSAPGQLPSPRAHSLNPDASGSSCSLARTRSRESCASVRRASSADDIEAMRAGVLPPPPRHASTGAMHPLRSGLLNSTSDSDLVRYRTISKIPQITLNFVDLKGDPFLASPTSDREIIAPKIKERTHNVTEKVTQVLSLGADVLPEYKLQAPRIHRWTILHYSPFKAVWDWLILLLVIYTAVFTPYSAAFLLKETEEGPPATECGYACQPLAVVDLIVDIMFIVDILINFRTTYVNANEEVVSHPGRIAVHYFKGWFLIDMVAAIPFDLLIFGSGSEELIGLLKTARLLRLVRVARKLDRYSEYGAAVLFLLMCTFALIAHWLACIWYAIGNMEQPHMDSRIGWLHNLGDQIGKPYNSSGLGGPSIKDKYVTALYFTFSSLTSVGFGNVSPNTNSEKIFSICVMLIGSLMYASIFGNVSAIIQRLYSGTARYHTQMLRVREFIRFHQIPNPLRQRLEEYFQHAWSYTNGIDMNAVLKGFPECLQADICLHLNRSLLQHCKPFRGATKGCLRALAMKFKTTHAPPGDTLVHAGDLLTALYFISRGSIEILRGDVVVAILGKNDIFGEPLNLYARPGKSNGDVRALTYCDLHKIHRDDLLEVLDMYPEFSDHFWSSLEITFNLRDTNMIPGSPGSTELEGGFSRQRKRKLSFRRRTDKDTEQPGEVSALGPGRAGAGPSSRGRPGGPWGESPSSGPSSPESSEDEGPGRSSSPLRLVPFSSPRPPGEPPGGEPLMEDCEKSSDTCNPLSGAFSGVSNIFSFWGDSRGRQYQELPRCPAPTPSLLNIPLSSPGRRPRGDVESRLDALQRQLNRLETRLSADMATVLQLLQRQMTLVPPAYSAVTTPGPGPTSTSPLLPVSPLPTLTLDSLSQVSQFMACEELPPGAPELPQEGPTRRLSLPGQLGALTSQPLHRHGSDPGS

Renin [5] = target: T2, Renin (Homo sapiens, UniProt P00797); assay: Inhibition of human recombinant renin using Q-FRET substrate after 3 hrs by fluorescence assay
T2 sequence (P00797 whole entry): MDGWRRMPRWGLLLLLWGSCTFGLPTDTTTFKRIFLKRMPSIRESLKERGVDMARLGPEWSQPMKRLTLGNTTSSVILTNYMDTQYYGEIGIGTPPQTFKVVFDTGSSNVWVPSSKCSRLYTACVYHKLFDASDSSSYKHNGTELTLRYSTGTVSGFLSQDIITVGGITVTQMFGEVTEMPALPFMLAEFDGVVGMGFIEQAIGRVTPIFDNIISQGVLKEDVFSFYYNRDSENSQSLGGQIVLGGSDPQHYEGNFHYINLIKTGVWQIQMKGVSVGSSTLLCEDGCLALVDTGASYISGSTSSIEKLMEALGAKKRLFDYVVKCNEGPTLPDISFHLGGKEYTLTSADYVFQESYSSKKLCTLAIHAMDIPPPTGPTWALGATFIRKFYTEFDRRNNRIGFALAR

Renin [6] = target: T2, Renin; assay: Inhibition of renin in human plasma using Q-FRET substrate pretreated for 10 mins before substrate addition measured after 1 hr
[7] = Oral bioavailability in Sprague-Dawley rat at 30 mg/kg; type: ADME, organism-based; details: in vivo
[8] = Oral bioavailability in Sprague-Dawley rat at 3 mg/kg; type: ADME, organism-based; details: in vivo

T1 sequence (P08684 whole entry): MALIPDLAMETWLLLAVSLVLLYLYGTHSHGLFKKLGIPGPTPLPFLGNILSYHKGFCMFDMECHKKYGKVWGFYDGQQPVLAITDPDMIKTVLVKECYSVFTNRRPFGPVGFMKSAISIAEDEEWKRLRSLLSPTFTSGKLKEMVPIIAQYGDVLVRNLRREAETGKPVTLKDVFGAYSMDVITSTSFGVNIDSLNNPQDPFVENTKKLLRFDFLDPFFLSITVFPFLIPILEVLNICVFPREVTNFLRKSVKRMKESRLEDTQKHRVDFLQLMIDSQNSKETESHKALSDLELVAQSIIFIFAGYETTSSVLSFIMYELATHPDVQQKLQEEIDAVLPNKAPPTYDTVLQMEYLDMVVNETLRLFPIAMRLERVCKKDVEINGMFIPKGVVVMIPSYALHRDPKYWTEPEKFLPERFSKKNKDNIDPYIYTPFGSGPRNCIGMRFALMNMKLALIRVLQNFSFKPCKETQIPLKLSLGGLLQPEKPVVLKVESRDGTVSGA

Structure (SMILES)	inhibition at 10 µM (CYP3A4 [1]) [%]	activity % at 10 µM (CYP3A4 [2]) [%]	bioavailability [3] [%]	IC50 (Renin [5]) [nM]	IC50 (Renin [6]) [nM]	bioavailability [7] [%]	bioavailability [8] [%]	Ki [4] [nM]
COCCCc1cc(CN(C(=O)[C@H]2CNCC[C@@H]2c2ccc(OCCOc3c(Cl)cc(C)cc3Cl)cc2)C2CC2)cc(OCCOC)c1	27	9	27					800
COCCCc1cc(CN(C(=O)[C@H]2CNCC[C@@H]2c2ccccc2)C2CC2)cc(OCCOC)c1	0	33		150	580			7200
COCCCc1cc(CN(C(=O)[C@H]2CNCC[C@@H]2c2cccnc2)C2CC2)cc(OCCOC)c1	9	75	61	45	140			> 29000
COCCCc1cc(CN(C(=O)[C@H]2CNCC[C@@H]2c2ccn(C)c(=O)c2)C2CC2)cc(OCCOC)c1	0	78	3					> 29000
CCn1ccc([C@H]2CCNC[C@@H]2C(=O)N(Cc2cc(CCCOC)cc(OCCOC)c2)C2CC2)cc1=O	5	70	1	200	460			> 29000
COCCCc1cc(CN(C(=O)[C@H]2CNCC[C@@H]2c2cc(=O)n(C)c(C)c2C)C2CC2)cc(OCCOC)c1	0	41	0	25	80			> 29000
COCCCc1cc(CN(C(=O)[C@H]2CNCC[C@@H]2c2cc(=O)n(C)c3ccccc23)C2CC2)cc(OCCOC)c1	5	100	1	13	39			28000
Cn1ccc([C@H]2CCNC[C@@H]2C(=O)N(Cc2cccc(Cl)c2Cl)C2CC2)cc1=O	37	61	23	20	42			13000
COCCCc1ccc(Cl)c(CN(C(=O)[C@H]2CNCC[C@@H]2c2ccn(C)c(=O)c2)C2CC2)c1	29		14	8	25			
Cn1ccc([C@H]2CCNC[C@@H]2C(=O)N(Cc2cc(CCCC#N)cc(Cl)c2Cl)C2CC2)cc1=O	20	55	7	4.9	10			8400
Cn1ccc([C@H]2CCNC[C@@H]2C(=O)N(Cc2cc(CCC#N)cc(Cl)c2Cl)C2CC2)cc1=O	15	52	8	8.5	17			17000
CC(=O)NCCc1cc(Cl)c(Cl)c(CN(C(=O)[C@H]2CNCC[C@@H]2c2ccn(C)c(=O)c2)C2CC2)c1	0	97	0	4.5	9			> 29000
COC(=O)NCCc1cc(Cl)c(Cl)c(CN(C(=O)[C@H]2CNCC[C@@H]2c2ccn(C)c(=O)c2)C2CC2)c1	56	45	1	61	210			15000
COCCNc1cc(Cl)c(Cl)c(CN(C(=O)[C@H]2CNCC[C@@H]2c2ccn(C)c(=O)c2)C2CC2)c1	0	71	1	7.1	26			18000
COCCCc1cc(CN(C(=O)[C@H]2CNCC[C@@H]2c2ccn(C)c(=O)c2)C2CC2)cc(-c2ccccc2)c1	0	23	8	18	81			

More lines, in order of falling IC50 (Renin [5]), values ahead:

inhibition at 10 µM (CYP3A4 [1]) [%]	activity % at 10 µM (CYP3A4 [2]) [%]	bioavailability [3] [%]	IC50 (Renin [5]) [nM]	IC50 (Renin [6]) [nM]	bioavailability [7] [%]	bioavailability [8] [%]	Structure (SMILES)	Ki [4] [nM]
1	23		3	6.5	28		COCCCc1cc(Cl)cc(CN(C(=O)[C@H]2CNCC[C@@H]2c2ccn(C)c(=O)c2)C2CC2)c1	7600
4		20	2	8			COCCCc1cc(CN(C(=O)[C@H]2CNCC[C@@H]2c2cc(=O)n(C)c3cc(Cl)ccc23)C2CC2)cc(OCCOC)c1	
45	15	15	1.7	3.5			COCCCc1cc(Br)cc(CN(C(=O)[C@H]2CNCC[C@@H]2c2ccn(C)c(=O)c2)C2CC2)c1	
13	95	1	1.4	3			COCCCc1cc(CN(C(=O)[C@H]2CNCC[C@@H]2c2ccn(C)c(=O)c2)C2CC2)c2ccccc2n1	> 29000
16	85		0.8	2.2	2		COCCCc1cc(CN(C(=O)[C@H]2CNCC[C@@H]2c2ccn(C)c(=O)c2)C2CC2)c2ncccc2c1	27000
23	68	18	0.6	2.2			COCCc1cc(Cl)c(Cl)c(CN(C(=O)[C@H]2CNCC[C@@H]2c2ccn(C)c(=O)c2)C2CC2)c1	11000
15			0.6	1	7		COCCCc1cc(C)c(C)c(CN(C(=O)[C@H]2CNCC[C@@H]2c2ccn(C)c(=O)c2)C2CC2)c1	
34	54	4	0.4	1.4			COCCCc1cc(CN(C(=O)[C@H]2CNCC[C@@H]2c2ccn(C)c(=O)c2)C2CC2)c2ccccc2c1	17000
0	41		0.32	0.87	8		COCCCn1cc(CN(C(=O)[C@H]2CNCC[C@@H]2c2ccn(C)c(=O)c2)C2CC2)c2c(F)cccc21	> 29000
19	48		0.12	0.64	22		COCCCn1cc(CN(C(=O)[C@H]2CNCC[C@@H]2c2ccn(C)c(=O)c2)C2CC2)c2c(Cl)cccc21	23000
48	63		0.07	0.57		3	COCCCn1cc(CN(C(=O)[C@H]2CNCC[C@@H]2c2ccn(C)c(=O)c2)C2CC2)c2c(Br)cccc21	11000
39	18		0.06	0.63	30		Cn1ccc([C@H]2CCNC[C@@H]2C(=O)N(Cc2cn(Cc3cccc(F)c3)c3cccc(F)c23)C2CC2)cc1=O	1200
70	16		0.05	0.48	17		Cn1ccc([C@H]2CCNC[C@@H]2C(=O)N(Cc2cn(Cc3ccc(F)cc3)c3cccc(F)c23)C2CC2)cc1=O	750
43	19		0.02	0.62		16	Cn1ccc([C@H]2CCNC[C@@H]2C(=O)N(Cc2cn(Cc3ccccc3)c3cccc(F)c23)C2CC2)cc1=O	
